# From ChEMBL document CHEMBL4725350, “2-Oxaadamant-1-yl Ureas as Soluble Epoxide Hydrolase Inhibitors: In Vivo Evaluation in a Murine Model of Acute Pancreatitis” (J Med Chem, 2020)
# pIC50: −log10 of the molar value. Active and inactive are the calls of the source. The rule behind the calls is not given here.
# Key:
# Mus musculus [1] = experiment: Protection against cerulein-induced acute pancreatitis in C57BL/6J mouse assessed as reduction in TNF-alpha mRNA level at 30 mg/kg administered twice per day for 5 days followed by cerulein addition and measured 24 hrs post-last dose by Trisure-reagent based RT-PCR analysis; format: functional, organism-based; conditions: time 6.0 day
# Summary of the method: (§1)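 Pre-induction (prevention) protocol in C57BL/6J mice. Inhibitor is given ip at 30 mg/kg before cerulein induction of acute pancreatitis. Pancreatic mRNA of TNF-α, IL-1β, MCP-1 and ATF3 is compared with control and cerulein-only mice. Mean ± SEM, n = 5 per group.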
# [2] = Half life in CD-1 mouse at 1 mg/kg, ip measured up to 24 hrs by LC-MS analysis; format: ADME, organism-based; conditions: in vivo
# Summary of the method: (§2)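 Single dose, 1 mg/kg, given to mice intravenously or intraperitoneally. Parameters are taken from the plasma concentration–time profile: T1/2, Tmax, Cmax, C0 (iv only), AUClast, AUCINF_obs, Vz and Cl. Bioavailability is derived from ip versus iv exposure.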
# [3] = Clearance in CD-1 mouse at 1 mg/kg, iv measured up to 24 hrs by LC-MS analysis; format: ADME, organism-based; conditions: in vivo; summary of the method: as §2
# Mus musculus [4] = experiment: Protection against cerulein-induced acute pancreatitis in C57BL/6J mouse assessed as reduction in MCP1 mRNA level at 3 mg/kg administered 24 hrs post-cerulein addition and measured after 24 hrs by Trisure-reagent based RT-PCR analysis; format: functional, organism-based
# Summary of the method: (§3)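 Post-induction (treatment) protocol in C57BL/6J mice. Acute pancreatitis is induced by several cerulein administrations, followed by ip sEH inhibitor at 3 or 30 mg/kg. Pancreatic mRNA of TNF-α, IL-1β, MCP-1 and ATF3 is quantified against control and cerulein-only groups. Mean ± SEM, n = 5 per group.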
# [5] = Acute toxicity in CD-1 mouse assessed as effect on body weight at 5 to 80 mg/kg, ip administered daily for 5 days and measured for 5 days; format: organism-based; conditions: in vivo, 240 h, dose 5-80 mg/kg, time 10 day
# Summary of the method: (§4)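 Mice received the compound intraperitoneally once a day for five consecutive days at 5, 10, 20 and 80 mg/kg. Acute toxicity was judged from body weight during treatment, apparent behaviour problems and the presence of petechiae.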
# Mus musculus [6] = experiment: Protection against cerulein-induced acute pancreatitis in C57BL/6J mouse assessed as reduction in MCP1 mRNA level at 30 mg/kg administered twice per day for 5 days followed by cerulein addition and measured 24 hrs post-last dose by Trisure-reagent based RT-PCR analysis; format: functional, organism-based; conditions: time 6.0 day; summary of the method: as §1
# [7] = Acute toxicity in CD-1 mouse assessed as petechiae at 5 to 80 mg/kg, ip administered daily for 5 days; format: organism-based; conditions: in vivo, 120 h, dose 5-80 mg/kg, time 5 day; summary of the method: as §4
# [8] = AUClast in CD-1 mouse at 1 mg/kg, iv measured up to 24 hrs by LC-MS analysis; format: ADME, organism-based; parameters: route intravenous, dose 1 mg/kg, time <=24; conditions: in vivo; summary of the method: as §2
# Mus musculus [9] = experiment: Protection against cerulein-induced acute pancreatitis in C57BL/6J mouse assessed as reduction in IL-1beta mRNA level at 30 mg/kg administered 24 hrs post-cerulein addition and measured after 24 hrs by Trisure-reagent based RT-PCR analysis; format: functional, organism-based; summary of the method: as §3
# [10] = Clearance in CD-1 mouse at 1 mg/kg, ip measured up to 24 hrs by LC-MS analysis; format: ADME, organism-based; conditions: in vivo; summary of the method: as §2
# Mus musculus [11] = experiment: Protection against cerulein-induced acute pancreatitis in C57BL/6J mouse assessed as reduction in IL-1beta mRNA level at 30 mg/kg administered twice per day for 5 days followed by cerulein addition and measured 24 hrs post-last dose by Trisure-reagent based RT-PCR analysis; format: functional, organism-based; conditions: time 6.0 day; summary of the method: as §1
# [12] = Half life in CD-1 mouse at 1 mg/kg, iv measured up to 24 hrs by LC-MS analysis; format: ADME, organism-based; conditions: in vivo; summary of the method: as §2
# Mus musculus [13] = experiment: Protection against cerulein-induced acute pancreatitis in C57BL/6J mouse assessed as reduction in inflammation at 30 mg/kg administered twice per day for 5 days followed by cerulein addition and measured 24 hrs post-last dose by H and E staining based histological analysis; format: functional, organism-based; conditions: time 6.0 day
# Summary of the method: (§5)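 H&E-stained pancreas sections are scored for edema and inflammation. Groups are control, cerulein and cerulein plus inhibitor, in both the pre-induction and post-induction cerulein acute pancreatitis models in mice.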
# Mus musculus [14] = experiment: Protection against cerulein-induced acute pancreatitis in C57BL/6J mouse assessed as reduction in inflammation at 30 mg/kg administered 24 hrs post-cerulein addition and measured after 24 hrs by H and E staining based histological analysis; format: functional, organism-based; summary of the method: as §5
# [15] = AUC (infinity) in CD-1 mouse at 1 mg/kg, ip measured up to 24 hrs by LC-MS analysis; format: ADME, organism-based; parameters: route intraperitoneal, dose 1 mg/kg, time <=24; conditions: in vivo; summary of the method: as §2
# [16] = Initial plasma concentration in CD-1 mouse at 1 mg/kg, iv measured up to 24 hrs by LC-MS analysis; format: ADME, organism-based; conditions: in vivo; summary of the method: as §2
# [17] = Apparent volume of distribution in CD-1 mouse at 1 mg/kg, ip measured up to 24 hrs by LC-MS analysis; format: ADME, organism-based; conditions: in vivo; summary of the method: as §2
# [18] = target: T1, Bifunctional epoxide hydrolase 2 (Homo sapiens, UniProt P34913); experiment: Inhibition of recombinant human soluble epoxide hydrolase using CMNPC as substrate preincubated for 5 mins followed by substrate addition and measured at 30 secs interval for 10 mins by fluorescence assay
# T1 sequence (P34913 whole entry): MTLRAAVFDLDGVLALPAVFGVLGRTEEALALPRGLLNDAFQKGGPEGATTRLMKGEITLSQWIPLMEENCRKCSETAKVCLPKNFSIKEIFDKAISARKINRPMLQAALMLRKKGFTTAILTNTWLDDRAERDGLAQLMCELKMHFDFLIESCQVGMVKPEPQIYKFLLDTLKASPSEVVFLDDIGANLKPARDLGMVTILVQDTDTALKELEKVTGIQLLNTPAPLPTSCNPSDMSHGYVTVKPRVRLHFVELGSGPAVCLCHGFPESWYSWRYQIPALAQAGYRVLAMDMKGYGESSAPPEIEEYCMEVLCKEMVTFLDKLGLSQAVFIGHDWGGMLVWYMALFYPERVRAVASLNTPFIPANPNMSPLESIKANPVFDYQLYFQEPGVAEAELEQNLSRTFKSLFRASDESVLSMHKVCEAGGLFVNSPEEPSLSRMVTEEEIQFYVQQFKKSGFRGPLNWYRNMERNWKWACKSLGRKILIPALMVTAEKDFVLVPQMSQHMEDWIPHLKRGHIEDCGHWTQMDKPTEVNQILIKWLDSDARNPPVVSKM
# Homo sapiens [19] = species on record: Homo sapiens; experiment: Selectivity ratio of inhibition of recombinant human CYP2C9 to IC50 for inhibition of recombinant human soluble epoxide hydrolase
# [20] = Efflux ratio of apparent permeability across basolateral to apical side over apical to basolateral side in human Caco-2 cells at 10 uM measured after 2 hrs by LC-MS/MS analysis
# Homo sapiens [21] = species on record: Homo sapiens; experiment: Selectivity ratio of inhibition of recombinant human CYP2C19 to IC50 for inhibition of recombinant human soluble epoxide hydrolase
# Homo sapiens [22] = species on record: Homo sapiens; experiment: Selectivity ratio of inhibition of recombinant human CYP3A4 to IC50 for inhibition of recombinant human soluble epoxide hydrolase using DBF as substrate
# Homo sapiens [23] = species on record: Homo sapiens; experiment: Selectivity ratio of inhibition of recombinant human CYP2D6 to IC50 for inhibition of recombinant human soluble epoxide hydrolase
# [24] = Selectivity ratio of inhibition of recombinant human CYP2C9 to IC50 for inhibition of recombinant mouse soluble epoxide hydrolase
smiles,measurement,setting,value
CC(C)S(=O)(=O)N1CCC(NC(=O)NC23CC4CC(CC(C4)O2)C3)CC1,Activity,Mus musculus [1],Active
same,t1/2,[2],3.02 h
same,CL,[3],279.5 mL/min/kg
same,Activity,Mus musculus [4],inactive
same,Activity,[5],Non-Toxic
same,Activity,Mus musculus [6],Active
same,Activity,[7],Non-Toxic
same,AUClast,[8],59.1 ng·h/mL
same,Activity,Mus musculus [9],Active
same,CL/F,[10],474 mL/min/kg
same,Activity,Mus musculus [11],Active
same,t1/2,[12],2.8 h
same,Activity,Mus musculus [13],Active
same,Activity,Mus musculus [14],Active
same,AUC,[15],35.2 ng·h/mL
same,C0,[16],236.23 ng/mL
same,Vz,[17],124.02 L/kg
CC(=O)N1CCC(NC(=O)NC23CC4CC(CC(C4)O2)C3)CC1,pIC50,[18],7.52
same,Selectivity ratio,Homo sapiens [19],> 100
same,"efflux ratio at 2 h, 10 µM",[20],4.3
same,Selectivity ratio,Homo sapiens [21],> 100
same,Selectivity ratio,Homo sapiens [22],> 100
same,Selectivity ratio,Homo sapiens [23],> 100
same,Selectivity ratio,[24],> 100
